From PubChem BioAssay
An excerpt weighted towards active compounds, which were near 2.9% of everything screened.
SENP8 block-1: blocks the human protease SENP8; purified SENP8, Z-RLRGG-aminoluciferin cleavage, luminescence; 1.2% of 330,000 active; AID 2540; inhibition, % at 10 µM; in the data active means inhibition above about 50%
Target sequence (Q96LD8 whole entry, looked up): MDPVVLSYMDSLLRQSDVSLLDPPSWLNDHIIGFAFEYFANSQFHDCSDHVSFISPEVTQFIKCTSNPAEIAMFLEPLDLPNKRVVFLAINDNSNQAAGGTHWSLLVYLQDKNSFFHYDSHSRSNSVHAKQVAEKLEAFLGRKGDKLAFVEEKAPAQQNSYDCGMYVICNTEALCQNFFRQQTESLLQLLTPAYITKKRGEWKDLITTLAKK
SENP1 inh: SENP1 (human) catalytic domain inhibition. recombinant SENP1 catalytic domain, CyPet-SUMO1-YPet FRET cleavage. AID 624204. inhibition, % at 10 µM. Q9P0U3. 0.21% of 360,000 active;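 active means inhibition at least 30% at 10 µM, raw YFP signal under a set limit, fluorescence ratio 0.5 to 1.5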;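 further: 0% = enzyme with DMSO and 100% = no enzyme wells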
Target sequence (Q9P0U3 419-644 limits assumed): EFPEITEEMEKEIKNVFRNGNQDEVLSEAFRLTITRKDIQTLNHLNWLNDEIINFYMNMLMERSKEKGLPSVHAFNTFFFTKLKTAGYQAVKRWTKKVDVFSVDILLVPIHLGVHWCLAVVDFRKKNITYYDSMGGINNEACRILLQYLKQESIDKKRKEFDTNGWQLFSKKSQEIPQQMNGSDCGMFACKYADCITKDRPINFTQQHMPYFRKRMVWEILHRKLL
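Test system: hSENP1 catalytic domain, recombinant; Amount: 20 pM final SENP1 enzyme; Medium: Tris pH 8 buffer plus EDTA, NaCl, BME, BSA, NP40, catalase; Schedule: 50 min enzyme reaction, room temperature, light-protected; Technique: FRET fluorescence in CFP and YFP emission channels; Controls: no-enzyme wells low, DMSO-plus-enzyme wells high control.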
SENP7 inh: inhibitors of human SENP7 protease. AID 434973. inhibition, % at 5 µM. Q9BQF6. recombinant SENP7, Z-RLRGG-aminoluciferin luminescence, 40 min. 1.5% of 330,000 active;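 active means inhibition above about 50% at the single test dose, limit read from the data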;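 further: plate controls were DMSO with enzyme for no effect and no enzyme buffer wells for full effect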
SENP8 block-2: SENP8 (human) protease inhibition; Q96LD8; recombinant SENP8, Nedd8 substrate fluorescence; inhibition, % at 20 µM; 0.64% of 360,000 active; AID 602440; in the data active means inhibition mostly above about 40%, no sharp cut-off; inactive means mostly below about 27%
HSP90 refold inh: HSP90 refolding inhibition in rabbit reticulocyte lysate; luciferase refolding luminescence, 3 h; inhibition, % at 5.6 µM; 0.91% of 290,000 active;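 active means inhibition above the screen-wide mean plus 3 SD, computed separately per campaign, cut at about 16% in these data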;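 further: 0% = DMSO wells and 100% = 60 µM geldanamycin wells; inhibitors lower the luminescence because luciferase stays unfolded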
SENP6 inh: SENP6 protease inhibition; inhibition, % at 10 µM; 1.8% of 330,000 active; AID 2599; Recombinant SENP6 catalytic domain, aminoluciferin luminescence; Q9GZR1;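 active means inhibition above about 50% at the single tested dose, limit read from the data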;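 further: plate controls were DMSO wells with enzyme for no effect and DMSO wells lacking enzyme for full effect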
SENP8 confirm: human SENP8 inhibition, confirmed; shares compounds with SENP7 inh; Recombinant SENP8, Z-RLRGG-aminoluciferin luminescence, 60 min; inhibition, % at 12.5 µM; 40% of 6,200 active;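 active means mean inhibition across replicates above about 50%, limit read from the data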
SENP6 conf: human SENP6 inhibition, confirmed. shares compounds with SENP7 inh. inhibition, % at 12.5 µM. 58% of 6,200 active. recombinant SENP6, Z-RLRGG-aminoluciferin luminescence
SENP7 conf: human SENP7 inhibition, confirmed; inhibition, % at 12.5 µM; shares compounds with SENP7 inh; recombinant SENP7, Z-RLRGG-aminoluciferin luminescence, 40 min; 69% of 6,200 active
Casp3 select: caspase-3 inhibition (SENP selectivity assay). shares compounds with SENP7 inh. 60% of 6,200 active. inhibition, % at 12.5 µM. AID 488918. purified caspase-3, Z-DEVD-aminoluciferin luminescence, 60 min;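 active means mean inhibition above about 50%, limit read from the data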;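 further: plate controls were enzyme with DMSO for no effect and wells without caspase-3 for full effect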
Target sequence (P42574 28-227 limits assumed): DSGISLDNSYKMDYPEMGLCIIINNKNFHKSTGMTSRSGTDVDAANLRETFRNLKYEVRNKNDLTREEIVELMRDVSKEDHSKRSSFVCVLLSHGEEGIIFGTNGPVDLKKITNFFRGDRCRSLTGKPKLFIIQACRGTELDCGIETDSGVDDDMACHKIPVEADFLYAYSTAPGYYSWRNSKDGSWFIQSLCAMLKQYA
SENP luc ctr: luminescence interference (SENP counter-screen); shares compounds with SENP7 inh; Pre-incubated SENP8/Z-RLRGG-aminoluciferin, luciferase luminescence interference; 39% of 6,200 active; AID 488919; inhibition, % at 12.5 µM;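 active means mean inhibition above about 50% when retested at one dose, limit read from the data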;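 further: plate controls were DMSO wells with completed reaction for no effect and substrate without enzyme for full effect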
An asterisk follows results filed as active; i = inactive; / = no result given.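 How the source made its calls, unless noted: active means mean inhibition above about 50% in the one-dose retest (limit read from the data); inactive means the rest.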

SMILES	SENP8 block-1	SENP1 inh	SENP7 inh	SENP8 block-2	HSP90 refold inh	SENP6 inh	SENP8 confirm	SENP6 conf	SENP7 conf	Casp3 select	SENP luc ctr
Cc1ccc(CCNC(=O)c2cc(S(=O)(=O)N3CCCCC3)c[nH]2)cc1	-3	1	-6	9	5	-20	/	/	/	/	/
Nc1ccc2oc(-c3ccccc3Cl)nc2c1	68*	1	77*	-240	7	91*	90*	90*	99*	87*	80*
N#CC1=C(N)Oc2c(ccc3ccccc23)C1c1ccsc1 (stereo not drawn)	9	-33	16	-115	-9	62*	-21	-18	-7	-8	-1
O=C(Nc1sc2c(c1C(=O)O)CCC2)c1ccco1	91*	1	91*	-81	-1	97*	94*	94*	101*	96*	93*
Cc1ccc(C(=O)C(C)OC(=O)C2CCN(c3ccc(C(F)(F)F)cn3)CC2)cc1 (stereo not drawn)	2	1	9	-1	/	-11	/	/	/	/	/
O=C(O)c1cccc(NC(=O)c2ccc(Cl)c(S(=O)(=O)N3CCCCCC3)c2)c1	78*	2	85*	17	4	85*	90*	89*	98*	55*	79*
COc1cccc(NC(=O)CSc2nc(O)c(C)c(=O)n2-c2ccc(C)cc2)c1	1	0	2	5	2	-2	/	/	/	/	/
O=Cc1cn(-c2ccccc2)nc1-c1cccc([N+](=O)[O-])c1	/	1	/	20	/	/	/	/	/	/	/
COc1ccc(CCN(C)C(=O)CN2C(=O)NC3(CCCCC3C)C2=O)cc1OC (stereo not drawn)	-4	2	-1	7	/	6	/	/	/	/	/
CCOC(=O)Cc1nnc(-c2ccccc2)o1	6	-3	-6	-5	1	-3	/	/	/	/	/
CC(Nc1ccc(Cl)cc1)c1cc(Cl)ccc1O (stereo not drawn)	-5	1	-8	26	1	-10	/	/	/	/	/
Clc1ccccc1Nc1nc2ccccc2o1	95*	2	100*	4	/	95*	-4	100*	103*	98*	97*
O=C(c1ccc(C(=O)N2CCCc3ccccc32)s1)N1CCCc2ccccc21	-2	1	3	5	-2	-1	/	/	/	/	/
CC(C)C(NC(=O)c1c(F)cccc1F)C(=O)OCN1C(=O)c2ccccc2C1=O (stereo not drawn)	1	1	1	8	/	-1	/	/	/	/	/
Cc1ncoc1C(=O)Nc1ccc(Oc2ccccc2)cc1	32	3	56*	12	-1	62*	51*	46	78*	44	62*
Cc1nc(-c2noc(-c3ccccc3Cl)n2)c(C(F)(F)F)o1	70*	2	65*	20	4	78*	24	57*	78*	70*	40
O/N=C/c1ccc(OCc2ccccc2)c(Cl)c1	64*	3	59*	7	0	86*	8	72*	90*	41	76*
COC(=O)/C=c1\sc2ncnn2c1=O	7	-1	6	16	1	85*	6	1	-4	-3	-2
Cc1cc(SCC(=O)NC2CC2)nc2ccccc12	-6	-1	-7	-1	/	-6	/	/	/	/	/
Cc1ccsc1C(=O)OCC(=O)c1ccc(OC(F)F)cc1	94*	2	97*	15	/	95*	69*	91*	102*	92*	29
Cc1ccccc1C(=O)N/N=C/c1ccc([N+](=O)[O-])s1	24	-9	17	38	-1	44	/	/	/	/	/
COc1cccc(/C=C2\SC(=S)N(CCCC(=O)Nc3ccc(C(=O)O)cc3)C2=O)c1	84*	2	81*	9	-3	84*	67*	76*	62*	58*	15
CCCCOCCCNC(=O)C[C@@H]1C[C@@]2(C(=O)OC)CC(C)(C)CC=C2N(Cc2cccc3ccccc23)C1=O	/	0	/	10	/	/	/	/	/	/	/
COc1ccc(C(c2c(C)n(C)n(-c3ccccc3)c2=O)c2c(C)n(C)n(-c3ccccc3)c2=O)cc1OC	5	-1	6	11	1	-15	/	/	/	/	/
COc1cc(C(O)c2nc(-c3ccc(F)cc3OC)cs2)ccc1F (stereo not drawn)	/	2	/	7	/	/	/	/	/	/	/
SMILES	SENP8 block-1	SENP1 inh	SENP7 inh	SENP8 block-2	HSP90 refold inh	SENP6 inh	SENP8 confirm	SENP6 conf	SENP7 conf	Casp3 select	SENP luc ctr
Nc1c(C(=O)CSc2nccn2-c2cccc(F)c2)c(=O)[nH]c(=O)n1C1CC1	-2	-1	-4	2	/	-7	/	/	/	/	/
COc1ccccc1S(=O)(=O)N(C)C[C@H]1Oc2cc(C#CCC3CCCC3)ccc2S(=O)(=O)N([C@H](C)CO)C[C@H]1C	/	-2	/	-6	/	/	/	/	/	/	/
Cc1ccc(/C=N/Nc2cccc3cccnc23)c(O)c1	70*	-69	92*	-54	1	78*	86*	93*	78*	77*	58*
Cn1nnc2cc(NC(=O)Nc3ccccc3F)ccc21	/	2	/	1	/	/	/	/	/	/	/
CC(=O)/C(N=Nc1ccc(C(=O)O)cc1[N+](=O)[O-])=C(\C)O	51*	3	59*	24	-1	-5	54*	51*	84*	92*	64*
CCCOc1ccccc1OCC(=O)Nc1cccc(S(=O)(=O)NC2=NCCC2)c1	-7	0	9	0	/	0	/	/	/	/	/
CN(C(=O)OC(C)(C)C)c1ccc(-c2nc3ccccc3s2)cc1	95*	-2	100*	-488	/	100*	95*	97*	100*	93*	46
Cc1nnc(NC(=O)c2ccc3ccccc3c2)s1	-1	-1	58*	-20	-1	12	-5	-2	-1	12	-2
Cc1c(C(=O)Nc2cccc([N+](=O)[O-])c2)cnn1-c1ccccc1	34	1	56*	12	-5	67*	51*	48	81*	49	58*
COc1ccc(NC(=O)NNC(=O)C(C)Oc2ccc3ccccc3c2)cc1 (stereo not drawn)	-12	2	-12	1	2	-17	/	/	/	/	/
CCc1ccc(C(=O)COC(=O)C2=NN(c3ccccc3)C(=O)CC2)cc1	4	-1	0	14	/	8	/	/	/	/	/
O=C(O)CCc1ccc(-c2ccc(Cl)cc2)o1	47	3	32	15	9	73*	68*	61*	88*	66*	81*
Nc1nc2n(n1)C(c1cccc(Cl)c1)CC(c1ccc(F)cc1)N2 (stereo not drawn)	-7	-117	65*	-42	0	-9	8	6	-10	-4	-1
Cc1cc(NC(=O)COC(=O)c2c(C)nn(-c3ccccc3)c2C)no1	7	0	7	14	-1	2	/	/	/	/	/
